pIC50, pKi: −log10 of the molar value.
Key:
HepG2 = experiment: Hepatotoxicity against human HepG2 cells assessed as reduction in cell viability at 100 uM measured after 72 hrs by CellTiter96 Aqueous non-radioactive cell proliferation assay; type: toxicity, cell-based; conditions: hepg2, 72 h
In short: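 HepG2 cells seeded at 1.5×10^4 cells/well in MEM with 4.5 g/L glucose and 10% FBS, grown 24 h at 37 °C, 5% CO2. Compounds diluted in the same medium and applied for 72 h. CellTiter 96 AQueous reagent then added for 2 h, absorbance read at 490 nm. One-way ANOVA with Bonferroni post test.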

[1] = target: T1, Amine oxidase [flavin-containing] A (Homo sapiens, UniProt P21397); experiment: Inhibition of recombinant human MAOA expressed in baculovirus infected BTI insect cells using p-tyramine as substrate preincubated for 30 mins followed by substrate addition and measured over 45 mins by horseradish peroxidase-Amplex Red-coupled fluorometric assay
T1 sequence (P21397 whole entry): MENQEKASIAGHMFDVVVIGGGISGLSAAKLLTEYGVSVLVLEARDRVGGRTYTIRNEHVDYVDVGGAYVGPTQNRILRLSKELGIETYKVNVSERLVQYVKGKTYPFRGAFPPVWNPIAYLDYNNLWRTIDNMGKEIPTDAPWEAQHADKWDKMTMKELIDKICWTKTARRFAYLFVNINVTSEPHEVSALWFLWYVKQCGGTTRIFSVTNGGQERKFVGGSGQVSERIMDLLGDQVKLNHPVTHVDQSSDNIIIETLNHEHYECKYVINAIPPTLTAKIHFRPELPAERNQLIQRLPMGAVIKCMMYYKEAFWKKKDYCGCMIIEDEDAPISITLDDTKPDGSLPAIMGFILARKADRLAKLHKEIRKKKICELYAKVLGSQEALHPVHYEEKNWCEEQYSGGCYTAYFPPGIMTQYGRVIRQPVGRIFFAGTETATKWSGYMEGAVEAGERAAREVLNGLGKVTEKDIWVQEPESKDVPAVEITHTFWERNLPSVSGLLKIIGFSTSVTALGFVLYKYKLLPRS
In short: (§1)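 Human recombinant MAO-A or MAO-B enzyme. Activity detected fluorometrically with the Amplex Red monoamine oxidase assay.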

Adenosine receptor A1 [2] = target: T2, Adenosine receptor A1 (Rattus norvegicus, UniProt P25099); experiment: Displacement of [3H]CCPA from adenosine A1 receptor in rat brain cortical membranes; type: cell membranes
T2 sequence (P25099 whole entry): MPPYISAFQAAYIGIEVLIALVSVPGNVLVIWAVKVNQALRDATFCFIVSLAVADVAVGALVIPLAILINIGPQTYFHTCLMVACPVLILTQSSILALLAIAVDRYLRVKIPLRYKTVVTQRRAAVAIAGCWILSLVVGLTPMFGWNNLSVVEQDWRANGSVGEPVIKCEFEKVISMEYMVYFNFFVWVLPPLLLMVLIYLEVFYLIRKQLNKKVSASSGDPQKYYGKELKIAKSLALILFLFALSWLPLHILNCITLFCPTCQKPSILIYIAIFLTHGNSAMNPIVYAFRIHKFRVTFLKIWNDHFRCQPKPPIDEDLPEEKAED

[3] = target: T3, Amine oxidase [flavin-containing] B (Homo sapiens, UniProt P27338); experiment: Inhibition of recombinant human MAOB expressed in baculovirus infected BTI insect cells using p-tyramine as substrate preincubated for 30 mins followed by substrate addition and measured over 45 mins by horseradish peroxidase-Amplex Red-coupled fluorometric assay; in short: as §1
T3 sequence (P27338 whole entry): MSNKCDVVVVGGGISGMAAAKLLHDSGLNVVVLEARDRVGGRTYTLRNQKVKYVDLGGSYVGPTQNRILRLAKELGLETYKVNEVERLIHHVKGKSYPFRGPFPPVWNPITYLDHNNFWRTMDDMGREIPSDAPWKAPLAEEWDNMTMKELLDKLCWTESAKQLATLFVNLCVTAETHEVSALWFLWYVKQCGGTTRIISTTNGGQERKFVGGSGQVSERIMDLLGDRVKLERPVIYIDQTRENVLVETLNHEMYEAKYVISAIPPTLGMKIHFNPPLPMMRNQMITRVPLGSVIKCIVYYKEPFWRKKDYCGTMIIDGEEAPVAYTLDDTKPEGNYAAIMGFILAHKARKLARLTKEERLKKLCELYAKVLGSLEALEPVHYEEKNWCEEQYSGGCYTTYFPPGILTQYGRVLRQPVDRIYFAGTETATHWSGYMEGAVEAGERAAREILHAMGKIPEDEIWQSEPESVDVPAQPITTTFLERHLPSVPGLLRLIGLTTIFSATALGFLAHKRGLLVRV

Adenosine receptor A3 = target: T4, Adenosine receptor A3 (Homo sapiens, UniProt P0DMS8); experiment: Displacement of [3H]PSB11 from recombinant human adenosine A3 receptor expressed in CHO cells; type: cell-based
T4 sequence (P0DMS8 whole entry): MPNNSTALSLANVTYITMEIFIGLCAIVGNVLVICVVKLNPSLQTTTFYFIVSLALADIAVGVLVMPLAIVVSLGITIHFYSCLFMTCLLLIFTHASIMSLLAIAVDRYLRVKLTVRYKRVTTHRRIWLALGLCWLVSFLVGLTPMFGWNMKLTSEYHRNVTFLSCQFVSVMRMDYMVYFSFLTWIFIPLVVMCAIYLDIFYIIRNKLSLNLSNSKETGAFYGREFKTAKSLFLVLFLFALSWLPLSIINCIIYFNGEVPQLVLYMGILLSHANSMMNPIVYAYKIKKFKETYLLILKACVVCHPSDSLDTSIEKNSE

Adenosine receptor A2b = target: T5, Adenosine receptor A2b (Homo sapiens, UniProt P29275); experiment: Displacement of [3H]PSB603 from recombinant human adenosine A2b receptor expressed in HEK293 cells; type: cell-based
T5 sequence (P29275 whole entry): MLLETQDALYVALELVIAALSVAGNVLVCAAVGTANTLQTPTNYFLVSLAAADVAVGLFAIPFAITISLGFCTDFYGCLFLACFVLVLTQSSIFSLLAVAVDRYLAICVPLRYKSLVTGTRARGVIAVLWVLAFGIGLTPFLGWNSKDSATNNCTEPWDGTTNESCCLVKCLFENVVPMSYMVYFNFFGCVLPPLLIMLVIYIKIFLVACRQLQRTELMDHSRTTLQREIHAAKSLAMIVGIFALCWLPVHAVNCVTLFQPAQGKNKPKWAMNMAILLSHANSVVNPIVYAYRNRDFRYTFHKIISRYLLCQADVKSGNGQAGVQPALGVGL

[4] = target: T1, Amine oxidase [flavin-containing] A; experiment: Inhibition of recombinant human MAOA expressed in baculovirus infected BTI insect cells at 1 to 100 uM using p-tyramine as substrate preincubated for 30 mins followed by substrate addition and measured over 45 mins by horseradish peroxidase-Amplex Red-coupled fluorometric assay relative to control; conditions: 0.75 h; in short: as §1
Adenosine receptor A2a [5] = target: T6, Adenosine receptor A2a (Homo sapiens, UniProt P29274); experiment: Displacement of [3H]MSX2 from recombinant human adenosine A2a receptor expressed in HEK293 cells; type: cell-based
Adenosine receptor A1 [6] = target: T7, Adenosine receptor A1 (Homo sapiens, UniProt P30542); experiment: Displacement of [3H]CCPA from recombinant human adenosine A1 receptor expressed in CHO cells; type: cell-based
T7 sequence (P30542 whole entry): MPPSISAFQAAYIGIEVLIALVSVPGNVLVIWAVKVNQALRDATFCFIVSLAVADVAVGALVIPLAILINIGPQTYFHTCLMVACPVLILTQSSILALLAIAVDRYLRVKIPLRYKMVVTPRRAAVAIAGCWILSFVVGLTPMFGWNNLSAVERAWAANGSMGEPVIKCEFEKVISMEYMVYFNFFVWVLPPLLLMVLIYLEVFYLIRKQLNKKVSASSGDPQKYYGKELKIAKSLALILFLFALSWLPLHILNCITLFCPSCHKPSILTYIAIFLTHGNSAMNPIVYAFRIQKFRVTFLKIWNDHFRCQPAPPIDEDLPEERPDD

[7] = target: T8, Adenosine receptor A3 (Homo sapiens) (UniProt P0DMS8); experiment: Displacement of [3H]PSB11 from recombinant human adenosine A3 receptor expressed in CHO cells at 1 uM relative to control; type: cell-based
T8 sequence (whole entry): T4 sequence (P0DMS8 whole entry)
In short: (§2)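 Purchased membranes of CHO cells expressing human A1 ([3H]CCPA) or human A3 ([3H]PSB-11). A single high compound concentration is screened first; for potent compounds, full inhibition curves spanning 3 orders of magnitude. At least three independent experiments.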

[8] = target: T9, Adenosine receptor A1 (Homo sapiens) (UniProt P30542); experiment: Displacement of [3H]CCPA from recombinant human adenosine A1 receptor expressed in CHO cells at 1 uM relative to control; type: cell-based; in short: as §2
T9 sequence (whole entry): T7 sequence (P30542 whole entry)

[9] = target: T10, Adenosine receptor A2b (Homo sapiens) (UniProt P29275); experiment: Displacement of [3H]PSB603 from recombinant human adenosine A2b receptor expressed in HEK293 cells at 1 uM relative to control; type: cell-based
T10 sequence (whole entry): T5 sequence (P29275 whole entry)
In short: (§3)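 Purchased membranes of HEK cells expressing human A2A ([3H]MSX-2) or human A2B ([3H]PSB-603). A single high compound concentration is screened first; for potent compounds, full inhibition curves spanning 3 orders of magnitude. At least three independent experiments.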

Adenosine receptor A2a [10] = target: T6, Adenosine receptor A2a; experiment: Displacement of [3H]MSX2 from recombinant human adenosine A2a receptor expressed in HEK293 cells at 1 uM relative to control; type: cell-based; in short: as §3
[11] = target: T3, Amine oxidase [flavin-containing] B; experiment: Inhibition of recombinant human MAOB expressed in baculovirus infected BTI insect cells at 1 to 100 uM using p-tyramine as substrate preincubated for 30 mins followed by substrate addition and measured over 45 mins by horseradish peroxidase-Amplex Red-coupled fluorometric assay relative to control; conditions: 0.75 h; in short: as §1
Brain = experiment: Antioxidant activity in rat brain homogenate assessed as inhibition of FeCl2/ascorbic acid-induced lipid peroxidation by measuring reduction in TBARS level at 1000 uM preincubated for 5 mins followed by FeCl2/ascorbic acid addition and measured after 30 mins relative to control; type: functional, tissue-based; set-up: scale not given: the % may be the effect or the level left
In short: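 Rat brain homogenate in 0.9% saline, 10 mg tissue/ml, preincubated 5 min at 37 °C with compound or vehicle. Peroxidation started with 0.5 mM FeCl2 plus 2 mM ascorbic acid (added-solution concentrations). After 30 min, stopped with 0.2% BHT. Thiobarbituric acid reagent added, heated 15 min in boiling water, TBARS extracted into n-butanol and read at 532 nm. Carvedilol as reference.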

[12] = Antioxidant activity assessed as increase in total ferric ion reducing activity at 1000 uM using FeCl3.6H2O and TPTZ incubated for 10 mins under dark condition by FRAP assay relative to control; type: functional; set-up: scale not given: the % may be the effect or the level left
In short: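 FRAP reagent made by mixing 10 parts 300 mM acetate buffer pH 3.6, 1 part 10 mM TPTZ in 40 mM HCl and 1 part 20 mM FeCl3·6H2O. Reagent mixed with compound solution, 10 min at room temperature in the dark. Ferrous-TPTZ complex read at 593 nm. Result is absorbance increase versus solvent sample. FeSO4·7H2O standard curve, 37.5–1200 μM.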

T6 sequence (P29274 whole entry): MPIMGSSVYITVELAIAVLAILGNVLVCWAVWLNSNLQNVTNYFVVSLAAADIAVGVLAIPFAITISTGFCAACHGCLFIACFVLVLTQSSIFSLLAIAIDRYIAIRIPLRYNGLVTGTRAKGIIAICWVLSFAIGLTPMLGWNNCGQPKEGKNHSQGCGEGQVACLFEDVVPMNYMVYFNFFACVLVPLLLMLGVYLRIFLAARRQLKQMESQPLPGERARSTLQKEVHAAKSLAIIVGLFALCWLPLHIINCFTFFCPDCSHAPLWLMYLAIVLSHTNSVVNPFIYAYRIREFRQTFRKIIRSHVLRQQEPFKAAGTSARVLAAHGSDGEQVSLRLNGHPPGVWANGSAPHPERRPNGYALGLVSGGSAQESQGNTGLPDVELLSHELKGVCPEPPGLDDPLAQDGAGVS

Compound | Activity (HepG2) | pIC50 [1] | pKi (Adenosine receptor A1 [2]) | pIC50 [3] | pKi (Adenosine receptor A3) | pKi (Adenosine receptor A2b) | inhibition (INH) [4] [%] | pKi (Adenosine receptor A2a [5]) | pKi (Adenosine receptor A1 [6]) | inhibition [7] [%] | inhibition [8] [%] | inhibition [9] [%] | inhibition (Adenosine receptor A2a [10]) [%] | inhibition (INH) [11] [%] | Activity (Brain) [%] | Activity [12] [%]
Cn1c(=O)c2c(nc3n2CCCN3Cc2c(F)cccc2Cl)n(C)c1=O | Toxic | < 4.00 | 5.81 | 6.24 | < 6.00 | < 6.00 | 10 | 6.72 |  |  |  |  |  |  |  | 
Cn1c(=O)c2c(nc3n2CCN3Cc2ccc(Cl)c(Cl)c2)n(C)c1=O |  | < 6.00 |  | 6.29 | < 6.00 | < 6.00 | -2 | < 6.00 | < 6.00 | 11 | 1 | 22 | 29 |  |  | 
Cn1c(=O)c2c(nc3n2CCN3Cc2ccc(Cl)cc2)n(C)c1=O |  | < 6.00 |  | < 6.00 | < 6.00 | < 6.00 | 16 | < 6.00 | < 6.00 | 30 | 23 | 21 | 42 | 42 |  | 
Cn1c(=O)c2c(nc3n2CCCCN3Cc2ccccc2F)n(C)c1=O |  | < 6.00 |  | < 6.00 | < 6.00 | < 6.00 | 14 | 5.97 | < 6.00 | 11 | 11 | 40 |  | 39 |  | 
Cn1c(=O)c2c(nc3n2CCCN3CCc2ccncc2)n(C)c1=O |  |  | < 6.00 | < 6.00 | < 6.00 | < 6.00 |  | < 6.00 |  |  |  |  |  | 4 |  | 
COc1ccccc1OCCNCC(O)COc1cccc2[nH]c3ccccc3c12 (stereo unspecified) |  |  |  |  |  |  |  |  |  |  |  |  |  |  | 44.8 | 
Cn1c(=O)c2c(nc3n2CCN3Cc2cccc(Br)c2)n(C)c1=O |  | < 6.00 |  | < 6.00 | < 6.00 | < 6.00 | 11 | 6.43 | 6.40 | 22 |  | 30 |  | 39 |  | 
O=C1O[C@H]([C@@H](O)CO)C(O)=C1O |  |  |  |  |  |  |  |  |  |  |  |  |  |  |  | 100
Cn1c(=O)c2c(nc3n2CCN3Cc2ccc(F)c(Br)c2)n(C)c1=O |  | < 6.00 |  | 6.75 | < 6.00 | < 6.00 | 6 | < 6.00 | < 6.00 | 1 | 6 | 2 | 30 |  |  | 

Source: ChEMBL document CHEMBL4480426, “Novel multi-target directed ligands based on annelated xanthine scaffold with aromatic substituents acting on adenosine receptor and monoamine oxidase B. Synthesis, in vitro and in silico studies” (Bioorg Med Chem, 2019)
